Bioassay records deposited in PubChem BioAssay by Broad Institute.
Rows were chosen to be rich in hits. Some 1.2% of all compounds tested hit in one or more screens of this group.
CAL PDZ FP-1: CAL PDZ (human) peptide binding inhibition. purified CAL PDZ, TMR-peptide fluorescence polarization, 1 h. inhibition, % at 24.9 µM. 0.92% of 300,000 active;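 active means mean inhibition of at least 30% with at least half of replicates also reaching 30%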;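 further: 0% = DMSO neutral control and 100% = excess unlabeled competitor peptide PRC23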
CAL PDZ FP-2: inhibitors of human CAL PDZ peptide binding; Q9HD26; purified CAL PDZ, TMR-peptide fluorescence polarization, 1 h; inhibition, % at 20 µM; 0.02% of 330,000 active; AID 504414;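 active means highest replicate inhibition of at least 40%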;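 further: plate controls were DMSO neutral control wells for no effect and unlabeled competitor peptide control wells for full effect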
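Test system: purified CerCALP PDZ construct; Compound dosing: one concentration, 20 µM compound; Also added: TMR-labelled reporter peptide T*-PRC34 bound in PDZ groove; Read-out: inhibition from polarization loss; Controls: unlabelled peptide and DMSO controls; Signal: FP readout, S and P plane fluorescence; Incubation: 1 h at RT.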
ARNT TACC3 PPI: disruptors of human ARNT/TACC3 interaction | AID 623870 | 0.66% of 390,000 active | AlphaScreen His-ARNT PAS-B/GST-TACC3 binding, luminescence; TACC3 fragment carries E629A point mutation | Q9Y6A5 | inhibition, % at 9.99 µM;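 active means mean inhibition of replicates at least 50% and at least half of replicates each reaching 50%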;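 further: 0% = complete ARNT plus TACC3 wells and 100% = ARNT alone without TACC3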
ARNT Alpha ctr: AlphaScreen artifact in ARNT/TACC3 counter-screen. shares compounds with ARNT TACC3 PPI. His-ARNT PASB-GST AlphaScreen artifact counter-screen, luminescence. AC50, µM (doses to about 68 µM), for the others: at the highest dose activity change, negative = signal decrease. 50% of 1,200 active. AID 651705;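 active means every separate test run was called active for a drop in luminescence, with AC50 within twice the top valid dose, actives reach about 71 µM in these data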
Starred values were filed as active, the others as inactive; nt = not tested or not shown; + = active, no number; [ ] = another dose, or the depositor's remark.

SMILES	CAL PDZ FP-1	CAL PDZ FP-2	ARNT TACC3 PPI	ARNT Alpha ctr
O=C(NCC[C@H]1CC[C@H](NS(=O)(=O)c2ccccc2)[C@@H](CO)O1)c1ccccc1F	nt	nt	2	nt
CC(C)C(=O)NC(c1ccccc1)c1cc([N+](=O)[O-])c2cccnc2c1O (stereo not given)	-3	-1	0	nt
O=C(Nc1ccc2c(c1)OCO2)c1ccc2c(c1)OCO2	0	-1	52*	-17%
COCC(=O)Nc1ccc2c(c1)C(=O)N(C)C[C@H](OC)[C@@H](C)CN(Cc1ccccc1OC)[C@H](C)CO2	nt	nt	-11	nt
CCOC(=O)c1cnn(-c2ccccc2)c1N	2	-2	-24	nt
Oc1c(C(c2ccc(Cl)cc2)N2CCCC2)cc(Cl)c2cccnc12 (stereo not given)	-2	0	55*	6.5µM*
COc1ccccc1CNC(=O)C[C@@H]1C[C@@H]2c3cc(NC(=O)C4CCC4)ccc3O[C@@H]2[C@H](CO)O1	nt	nt	-10	nt
c1ccc(-c2nnc(Nc3nc(-c4ccccn4)nnc3-c3ccccc3)s2)cc1	nt	nt	nt	4.1µM*
C[C@@H]1CN([C@H](C)CO)C(=O)c2cccc(NC(=O)c3nc4ccccc4s3)c2O[C@H]1CN(C)C(=O)Nc1ccc2c(c1)OCO2	nt	nt	-3	nt
CN1c2ccc(-c3cccc(F)c3)cc2[C@@H]2[C@@H](CCN2S(=O)(=O)c2cccc(F)c2)[C@@H]1CO	nt	nt	2	nt
COc1cc(N)c(Cc2nccc3cc(OC)c(OC)cc23)cc1OC	-5	0	15	nt
Cn1c(-c2ccccc2)cnc1NCc1ccc(F)cc1	nt	0	4	nt
COC(=O)c1cc(NC(=O)CC2NCCNC2=O)cc(C(=O)OC)c1 (stereo not given)	-2	4	-5	nt
Cc1noc(C)c1S(=O)(=O)Nc1ccc2c(c1)C(=O)N([C@H](C)CO)C[C@@H](C)[C@H](CN(C)Cc1ccc(C(=O)O)cc1)O2	nt	nt	-4	nt
C[C@@H]1CCCCO[C@@H](CN(C)S(C)(=O)=O)[C@@H](C)CN([C@H](C)CO)C(=O)c2cc(NC(=O)C3CCCCC3)ccc2O1	nt	nt	2	nt
Oc1c(CN2CCN(c3ccccc3)CC2)cc(Br)c2cccnc12	4	-1	59*	2.4µM*
CO[C@@H]1CN(C)C(=O)c2cc(NS(=O)(=O)c3cn(C)cn3)ccc2OC[C@@H](C)N(CCC(F)(F)F)C[C@@H]1C	nt	nt	-31	nt
C=CCn1c(COc2ccc(OC)cc2)nnc1SC(C)C(=O)NC1CC1 (stereo not given)	-2	-2	-3	nt
Cc1noc(C)c1S(=O)(=O)N(C)C[C@@H]1Oc2ccc(NC(=O)CCC(F)(F)F)cc2CC(=O)N([C@H](C)CO)C[C@@H]1C	nt	nt	2	nt
O=C(C[C@@H]1C=C[C@H](NC(=O)Nc2ccc(C(F)(F)F)cc2)[C@@H](CO)O1)NCCN1CCCC1	nt	nt	-35	nt
C[C@@H]1CN([C@@H](C)CO)C(=O)c2cc(NC(=O)Nc3ccccc3)ccc2O[C@@H]1CN(C)S(=O)(=O)c1cn(C)cn1	nt	nt	-4	nt
O=C(Nc1nnc(SCc2ccc(F)cc2)s1)c1ccccn1	-1	0	79*	17µM*
CC(C)(C)c1ccc(CNc2nc(-c3ccccn3)nnc2-c2ccccc2)cc1	nt	nt	nt	3.7µM*
CO[C@H]1CN(C)C(=O)c2cc(NC(=O)NC3CCCCC3)ccc2OC[C@H](C)N(C)C[C@@H]1C	nt	nt	-2	nt
COc1cc2ncnc(NCCCN3CCOCC3)c2cc1OC	4	-2	-4	nt
SMILES	CAL PDZ FP-1	CAL PDZ FP-2	ARNT TACC3 PPI	ARNT Alpha ctr
O=C(CN1CCCCCC1)Nc1ccccc1[N+](=O)[O-]	-9	nt	51*	-11%
Cc1ccc(-c2ccc([C@H]3[C@H]4CN(S(=O)(=O)c5ccccc5C)CCCCN4[C@H]3CO)cc2)cc1	nt	nt	-7	nt
O=C(CSc1ncnc2ccccc12)NCCCO	3	-1	17	nt
C[C@@H]1CCCCO[C@H](CN(C)Cc2ccc3c(c2)OCO3)[C@H](C)CN([C@@H](C)CO)C(=O)c2cc(NC(=O)Nc3ccc(C(F)(F)F)cc3)ccc2O1	nt	nt	21	nt
Cc1coc2c(C)c3oc(=O)c(CCC(=O)N[C@@H](C)C(=O)N[C@@H](Cc4ccccc4)C(=O)O)c(C)c3cc12	1	-2	74*	-36%
C[C@H]1CN([C@@H](C)CO)C(=O)c2cc(NC(=O)Nc3cccc4ccccc34)ccc2O[C@@H]1CN(C)C(=O)Nc1ccc(C(F)(F)F)cc1	nt	nt	+	-31%[42 µM]
COc1ccc(C(NC(=O)c2cccnc2)c2cc(Cl)c3cccnc3c2O)cc1OC (stereo not given)	6	0	29	nt
C#CCOCCOCCOCCNc1nc(N2CCN(C(=O)[C@H](CCCCN)n3cc([C@@H](N)CO)nn3)CC2)nc(N2CCN(C(=O)[C@H](Cc3ccc(O)cc3)n3cc([C@@H](N)CC(C)C)nn3)CC2)n1	-3	0	38*	-17%
COc1ccc(S(=O)(=O)n2oc(=O)cc2-c2ccccc2)cc1OC	-2	-2	active	7.8µM*
COc1ccc(-n2c(Cc3cc(=O)[nH]c(=O)[nH]3)nnc2SCC(=O)N2CCC(C)CC2)cc1	2	0	nt	nt
CCCN1C[C@H](C)[C@H](OC)CN(C)C(=O)c2ccc(NC(=O)C3CCC3)cc2OC[C@H]1C	nt	nt	4	nt
CO[C@@H]1CN(C)C(=O)c2ccc(NS(=O)(=O)c3ccc(F)cc3)cc2OC[C@@H](C)N(C)C[C@H]1C	nt	nt	-3	nt
C[C@@H]1CN([C@@H](C)CO)C(=O)c2cc(NC(=O)c3ccccc3)ccc2O[C@@H](C)CCCCO[C@@H]1CN(C)C(=O)c1ccccc1	nt	nt	-1	nt
Cc1ccc(S(=O)(=O)Nc2ccc3c(c2)C(=O)N([C@H](C)CO)C[C@@H](C)[C@H](CN(C)Cc2ccncc2)OCCCC[C@@H](C)O3)cc1	nt	nt	-8	nt
C/C(CC(=O)Nc1ccc(F)cc1)=N\NC(=O)c1ccccn1	-4	-2	22*	-7%
CCCC(=O)Nc1ccc2c(c1)C(=O)N(C)[C@@H]1CC[C@@H](CC(=O)NCC3CC3)O[C@H]1CO2	nt	nt	-3	nt
CCC(C(=O)Nc1ncn[nH]1)(C(F)(F)F)C(F)(F)F	-1	1	11*	-5%
CCCNC(=O)[C@@H]1[C@@H](CO)[C@@H]2Cn3c(ccc(-c4cncnc4)c3=O)[C@@H]2N1C(=O)c1ccccc1F	nt	nt	10	nt
O=C(O)C1CCCCC1C(=O)NCCCn1ccnc1 (stereo not given)	nt	0	67*	-6%
CN1CCN(/N=C/c2nc(-c3ccccc3Cl)n3ccccc23)CC1	-6	-2	35*	-22%
CCOc1ccccc1Nc1nc(N)nc(CN(C)C2CCCCC2)n1	-4	nt	63*	-16%
C[C@H]1CN([C@@H](C)CO)C(=O)c2cc(-c3cncnc3)cnc2O[C@H]1CN(C)C(=O)Cc1ccccn1	nt	nt	-1	nt
O=C(Nc1ccccc1)N1CCCCN2[C@@H](CO)[C@H](c3ccc(C#CC4CC4)cc3)[C@@H]2C1	nt	nt	3	nt
C[C@@H]1CN([C@H](C)CO)C(=O)c2cc(C#C[C@@H](C)O)cnc2O[C@H]1CN(C)C(=O)c1ccccc1	nt	nt	0	nt
COc1cc(OC)cc(C(=O)NCC(=O)OCC(=O)NCc2ccco2)c1	-9	0	-2	nt
